Laboratory results from ChEMBL document CHEMBL1156621, “Synthesis and cellular effects of cycloterpenals: cyclohexadienal-based activators of neurite outgrowth” (2008).
In brackets after ≈: the same amount, converted by molar mass. Activity calls are given as the source filed them. No cut-off for these calls is given here.

What was measured:
PC-12 [1] = assay: Induction of neurite outgrowth in rat PC12 cells at 1 ug/mL after 6 days; format: functional, cell-based
Method in brief: (§1)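 Rat PC12 cells (ATCC CRL 1721) grown on collagen Type IV in RPMI 1640 with 10% heat-inactivated horse serum and 5% FBS, 37 °C, 5% CO₂. Seeded at 10,000 cells/well in collagen IV 96-well plates and allowed to adhere 24 h before compound. Tested in duplicate at final 100, 10 and 1 μg/mL; absolute EtOH as control. Neurite outgrowth and intercellular connections scored visually over 2 weeks.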

PC-12 [2] = assay: Induction of neurite outgrowth in rat PC12 cells assessed as neural extensions at 1 ug/mL after 5 days; format: functional, cell-based; method in brief: as §1
Escherichia coli = assay: Antibacterial activity against Escherichia coli after 16 hrs; format: functional
Bacillus subtilis = assay: Antibacterial activity against Bacillus subtilis after 16 hrs; format: functional
Saccharomyces cerevisiae = assay: Antifungal activity against Saccharomyces cerevisiae after 16 hrs; format: functional
Jurkat = assay: Growth inhibition of human Jurkat T cells at 1 ug/mL after 24 hrs; format: functional, cell-based
Method in brief: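 Cells kept in RPMI 1640 with 10% FBS at 37 °C, 5% CO₂. Harvested, counted and seeded at 200,000 cells/well (1 mL) in 48-well plates, then compound added. After 24 h incubation the cells were pelleted, washed in PBS and lysed. Lysate relative fluorescence measured on a fluorometer.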

PC-12 [3] = assay: Induction of neurite outgrowth in rat PC12 cells at 10 ug/mL after 7 days; format: functional, cell-based; method in brief: as §1

Row | Compound | MIC (Escherichia coli) [µg/mL] | MIC (Bacillus subtilis) [µg/mL] | MIC (Saccharomyces cerevisiae) [µg/mL] | Activity (PC-12 [1]) | Activity (PC-12 [2]) | Activity (Jurkat) | Activity (PC-12 [3])
1 | O=CC1=CC=C(c2ccc3c(c2)Cc2ccccc2-3)CC1c1ccc([N+](=O)[O-])cc1 (stereo not drawn) | > 100 | > 100 | > 100 | – | – | Active | –
2 | CC1=C(/C=C/C2=CC=C(C=O)C(C)(/C=C/C3=C(C)CCCC3(C)C)C2)C(C)(C)CCC1 (stereo not drawn) | > 100 | > 100 | > 100 | – | – | – | –
3 | CC1CC(c2ccc3c(c2)Cc2ccccc2-3)=CC=C1C=O (stereo not drawn) | > 100 | > 100 | > 100 | – | – | – | –
4 | CN(C)c1ccc(-c2cc(-c3ccc4ccccc4c3)ccc2C=O)cc1 | > 100 | > 100 | > 100 | – | – | – | –
5 | Cc1ccc(C=O)c(-c2ccc(N(C)C)cc2)c1 | > 100 | 10 (≈ 41.8 µM) | > 100 | – | – | – | –
6 | CCCCC[C@H]1C(C)=CC=C(C=O)[C@H]1c1ccccc1 | > 100 | > 100 | > 100 | – | – | – | –
7 | CC1=C(/C=C/C2=CC=C(C=O)C(C)C2)C(C)(C)CCC1 (stereo not drawn) | > 100 | > 100 | > 100 | – | – | – | –
8 | CC1=C(/C=C/C2=CC=C(C=O)C(c3ccccc3)C2)C(C)(C)CCC1 (stereo not drawn) | > 100 | > 100 | > 100 | – | – | – | –

Further lines, with some results ahead:

Row | MIC (Escherichia coli) [µg/mL] | MIC (Bacillus subtilis) [µg/mL] | MIC (Saccharomyces cerevisiae) [µg/mL] | Compound | Activity (PC-12 [1]) | Activity (PC-12 [2]) | Activity (Jurkat) | Activity (PC-12 [3])
9 | > 100 | > 100 | > 100 | Cc1ccc(C2(C)CC(c3ccc(-c4ccccc4)cc3)=CC=C2C=O)o1 (stereo not drawn) | Active | Active | Active | –
10 | > 100 | > 100 | > 100 | CN(C)c1ccc(C2CC(c3ccc4ccccc4c3)=CC=C2C=O)cc1 (stereo not drawn) | – | – | – | Active
11 | > 100 | > 100 | > 100 | CN(C)c1ccc(C2CC(c3ccc(Cl)s3)=CC=C2C=O)cc1 (stereo not drawn) | – | – | Active | –
12 | > 100 | > 100 | > 100 | O=CC1=CC=C(c2ccc(-c3ccccc3)cc2)CC1c1ccc([N+](=O)[O-])cc1 (stereo not drawn) | – | – | Active | –
